Source: PubChem BioAssay (several laboratories)
ARFGAP1 inhibitor – rat ARFGAP1 inhibition. 360,000 tested, 0.26% active. inhibition, % at 16.5 µM. Q62848. Arfgap1-stimulated ARF1 GTP hydrolysis, GDP FP detection;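 active = inhibition above a per-plate limit, mean inhibition of low control wells plus 3 SD, cut at about 25% in these data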;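 also: 0% = DMSO wells with enzyme and 100% = wells lacking Arfgap1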
Target sequence (Q62848 1-136 limits assumed): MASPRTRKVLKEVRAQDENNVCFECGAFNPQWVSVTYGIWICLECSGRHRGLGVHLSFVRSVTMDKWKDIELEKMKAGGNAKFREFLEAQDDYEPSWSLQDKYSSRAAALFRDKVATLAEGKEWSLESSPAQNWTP
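Assay system: Rat Arfgap1 GAP domain (His6, aa 1-136), purified enzyme | Buffer or medium: HEPES 25 mM pH 7.5, NaCl 150 mM, MgCl2, DTT | Schedule: GTP hydrolysis reaction 2 h at 25 °C | Signal: FP of antibody-bound GDP Alexa 633 tracer, ex 620/em 688 nm | Measure: Percent inhibition of Arfgap1-stimulated GTP hydrolysis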
esBAF inh – SWI/SNF esBAF complex inhibition. mouse ES cells, Bmi1-luciferase knock-in reporter, 24 h; 100% = twice the neutral-well signal. reporter increase, % at 12.5 µM. 350,000 tested, 2% active; in the data active = activation above about 40%; inconclusive = no clear call, values can overlap the other calls;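 also: 0% = median of the plate's neutral control wells and 100% = double that signal; a rise in the Bmi1 reporter signal indicates esBAF inhibition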
ASAP1 GAP inh – inhibitors of human ASAP1 ArfGAP activity. Q9ULH1. ASAP1-stimulated ARF1 GTP hydrolysis, GDP FP detection. inhibition, % at 16.5 µM. 360,000 tested, 0.19% active. AID 624377; in the data active = inhibition above about 25%;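 also: 0% = vehicle with enzyme and substrate and 100% = no enzyme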
SMARCA2 activ – increases SMARCA2 function in MMTV reporter cells. MG213 cells, MMTV-luciferase reporter, dexamethasone, overnight. activation, % at 9.1 µM. 370,000 tested, 1% active. AID 652017; in the data active = activation above about 7.8%;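 also: 0% = vehicle wells and 100% = reference activator wells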
SMARCA2 conf – confirmation of SMARCA2 (BRM) function activators | MG213 cells, MMTV-luciferase with dexamethasone, luminescence, overnight; MG213 cells expressing E1A, Rb sequestered; DMSO wells 0%, reference activator 100% | 3,500 tested, 30% active | AID 652260 | shares compounds with SMARCA2 activ | activation, % at 9.1 µM;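 active = activation above its plate's cutoff, the mean activation of tested wells plus 3 SD, cut at about 7.9% in these data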
GAL4-VP16 Luc – GAL4-VP16 reporter activation counter-screen; AID 686939; HEK293 GAL4-VP16 pG5luc reporter, luciferase luminescence; scaled: DMSO wells 0%, SAHA wells 100%; 3,500 tested, 41% active; shares compounds with SMARCA2 activ; activation, % at 9.1 µM;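 active = activation above the solvent-only control well mean plus 3 SD, averaged across control plates, cut at about 5.2% in these data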
The depositor's hits bear a star; ? = inconclusive; / = no result shown. Rows were chosen to be rich in hits. Some 2.6% of all compounds tested hit in one or more screens of this group.

SMILES | ARFGAP1 inhibitor | esBAF inh | ASAP1 GAP inh | SMARCA2 activ | SMARCA2 conf | GAL4-VP16 Luc
COc1ccc(CN=C2NC(=O)CC(C(=O)Nc3ccc(F)cc3)S2)cc1 (stereo not drawn) | -9 | / | 5 | 8.3* | -1 | -1
Cc1noc(C)c1-c1ccc(C(=O)Nc2ccccc2)c2occc12 | 1 | 57* | 1 | 12* | 4 | 16*
CN1N=C(/C=C/c2ccccc2)CCC1=O | -6 | / | -13 | 7 | / | /
CN(C(=O)C1CCC(=O)N(Cc2cccc(F)c2)C1)C1CCCCC1 (stereo not drawn) | -9 | 97* | -10 | 9.1* | 11* | 13*
Cc1cc(N/N=C/c2cccc(Br)c2)nc2ccccc12 | 13 | / | 7 | 12* | 4 | 7.8*
COc1cc(NC(=S)N2CCN(C(=O)c3ccco3)CC2)c(OC)cc1Cl | 14 | / | -12 | 1 | / | /
CO[C@H]1CN(C)C(=O)c2ccc(NC(=O)C3CCCCC3)cc2OC[C@H](C)N(C(=O)c2ccccc2)C[C@@H]1C | / | 4 | / | / | / | /
CNC(C)C#Cc1ccc2c(=O)c3ccccc3oc2c1 (stereo not drawn) | -8 | 51* | -5 | 9.2* | 13* | 4
Cc1ccc(-n2c(C)csc2=N)cc1 | -1 | 35 | 7 | 8.7* | 8 | 19*
C[C@H]1CN([C@@H](C)CO)C(=O)c2cccc(NS(=O)(=O)c3ccc(F)cc3)c2O[C@H]1CN(C)S(=O)(=O)c1ccc(F)cc1 | / | 0 | / | / | / | /
CCCN1C[C@H](C)[C@@H](OC)CN(C)C(=O)c2ccc(NC(=O)c3cccc(OC)c3)cc2OC[C@H]1C | / | -1 | / | / | / | /
C[C@@H]1CCCCO[C@H](CN(C)C(=O)NC2CCCCC2)[C@@H](C)CN([C@H](C)CO)C(=O)c2cc(NC(=O)Cc3ccccc3)ccc2O1 | / | 0 | / | / | / | /
CNC[C@@H]1Oc2ccc(NS(C)(=O)=O)cc2CC(=O)N([C@H](C)CO)C[C@H]1C | / | 0 | / | / | / | /
Cc1ccc(C(=O)c2cc(C)sc2NC(=O)CN2CCN(C(=O)c3ccco3)CC2)cc1 | 9 | 4 | 10 | 8.8* | 0 | 0
NC(=O)C1CCCN(C(=O)CCc2nnc(C3(c4ccc(Cl)cc4)CCC3)o2)C1 (stereo not drawn) | -4 | / | -2 | 2 | / | /
Cc1ccc(O)c(NC(=O)c2cc(-c3cccs3)on2)c1 | 4 | 52* | 5 | 13* | 21* | 6.8*
O=C(Nc1ccc(F)cc1F)C1CCN(S(=O)(=O)c2cccnc2)CC1 | 19 | 2 | -7 | 8.3* | 0 | 0
C[C@H]1CN([C@@H](C)CO)C(=O)c2cccc(NC(=O)CCCCCC(=O)Nc3ccccc3N)c2O[C@H]1CN(C)S(=O)(=O)c1ccc(Cl)cc1 | / | -4 | / | / | / | /
COc1ccc(NC(=S)Nc2ccc3nc(C)c(C)nc3c2)cc1 | 20 | 3 | 6 | -2 | / | /
Cc1ccc(SCc2nc(-c3ccccc3)no2)cc1 | -5 | 18 | -3 | 3 | / | /
COc1cc(-c2cc(NC=O)c3ncc(-c4ccc(C(C)=O)cc4)n3c2)ccc1O | -5 | -13 | 9 | 14* | 21* | 5
O=C([C@@H]1[C@@H](CO)[C@@H]2Cn3c(cccc3=O)[C@@H]2N1CC1CC1)N1CCc2ccccc2C1 | / | 0 | / | / | / | /
COc1ccc2cc3cc(C(=O)NCCC(C)C)oc3nc2c1 | -1 | 9 | -6 | 2 | / | /
C#CCn1cc(/C=N/NC(=O)COc2cccc3cccnc23)c2ccccc21 | 7 | / | 20 | -1 | / | /
CN(C)CCN1C(=O)c2cccc3cc([N+](=O)[O-])cc(c23)C1=O | 13 | / | -9 | 15* | 11* | 7.2*
Cc1ccc(CNC(=O)Nc2ccc(C)cc2)cc1 | -4 | 28 | 2 | 3 | / | /
COCCNC(=O)C[C@@H]1C[C@@H]2c3cc(NC(=O)CC4CC4)ccc3O[C@@H]2[C@H](CO)O1 | / | -5 | / | / | / | /
O=C(COC(=O)CC1CCCC1)Nc1cc2c(cc1Cl)C(=O)c1ccccc1C2=O | 0 | 50* | -3 | 8.1* | 8.6* | 14*
